# Most compounds without a hit are left out; they make up all but 3.9% or so of the library.
# CRFR2-BP antag: antagonists of CRF-binding protein/CRF-R2 receptor complex; AID 588475; HEK293 CRF-R2/CRF-BP, CRF-induced calcium fluorescence; 350,000 compounds, 0.59% hits; inhibition, % at 11.8 µM;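 active = inhibition of the ligand-induced calcium signal above about 50% at the single tested concentration, limit read from the data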
# CRFBP-R2 agonist: CRF-BP/CRF-R2 complex agonism | 350,000 compounds, 0.46% hits | HEK293 CRF-R2/CRF-BP, calcium dye fluorescence (FLIPR); percent of saturating CRF peptide response | activation, % at 13.2 µM;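 active = activation of at least 50%, plus an integration ratio under a set limit after plate pattern correction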;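 also: plate controls were neutral control wells without compound for no effect and CRF at EC100 for full effect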
# TMEM16A inh: inhibitors of mouse TMEM16A calcium-activated chloride channel | Q8BHY3 | HEK293 TMEM16A/YFP iodide influx fluorescence, ionomycin | normalized B-score (activity score, 25-100; higher = stronger inhibition) at 10 µM | AID 588511 | 310,000 compounds, 1.2% hits;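 active = ratio plate-corrected score three or more library SD toward inhibition, starting fluorescence score within five deviations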;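 also: score derived from kinetic fluorescence span divided by baseline fluorescence per well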
# Target sequence (Q8BHY3 whole entry, looked up): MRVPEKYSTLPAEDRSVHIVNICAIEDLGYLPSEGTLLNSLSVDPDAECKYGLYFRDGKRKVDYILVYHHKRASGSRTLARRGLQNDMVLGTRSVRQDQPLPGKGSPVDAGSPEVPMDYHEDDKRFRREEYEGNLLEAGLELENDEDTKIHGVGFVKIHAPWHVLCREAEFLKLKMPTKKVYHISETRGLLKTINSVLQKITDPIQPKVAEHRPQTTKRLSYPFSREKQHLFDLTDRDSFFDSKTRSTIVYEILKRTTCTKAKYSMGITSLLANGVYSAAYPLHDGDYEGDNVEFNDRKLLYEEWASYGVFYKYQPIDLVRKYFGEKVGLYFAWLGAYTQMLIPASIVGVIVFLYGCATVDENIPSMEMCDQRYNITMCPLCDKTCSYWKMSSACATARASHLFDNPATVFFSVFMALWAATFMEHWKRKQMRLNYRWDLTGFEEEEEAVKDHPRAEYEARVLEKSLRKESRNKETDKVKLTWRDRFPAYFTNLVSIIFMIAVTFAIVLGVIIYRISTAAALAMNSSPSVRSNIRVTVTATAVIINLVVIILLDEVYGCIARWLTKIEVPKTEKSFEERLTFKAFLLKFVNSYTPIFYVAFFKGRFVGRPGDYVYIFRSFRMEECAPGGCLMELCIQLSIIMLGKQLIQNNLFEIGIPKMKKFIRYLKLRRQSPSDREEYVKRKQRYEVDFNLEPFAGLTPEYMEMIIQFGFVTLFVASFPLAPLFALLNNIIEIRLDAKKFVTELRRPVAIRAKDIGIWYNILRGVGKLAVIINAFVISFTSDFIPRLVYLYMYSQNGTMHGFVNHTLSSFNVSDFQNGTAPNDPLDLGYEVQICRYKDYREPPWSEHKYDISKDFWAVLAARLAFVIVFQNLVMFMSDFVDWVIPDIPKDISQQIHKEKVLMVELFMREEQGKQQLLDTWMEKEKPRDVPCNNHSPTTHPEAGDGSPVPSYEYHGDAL
# TMEM16A act: activates or potentiates the mouse TMEM16A chloride channel | 340,000 compounds, 0.3% hits | HEK293 TMEM16A/YFP-H148Q/I152L, iodide quench fluorescence; stronger effect = lower value | AID 623877 | B-score at 10 µM | Q8BHY3;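 active = fluorescence-ratio B-score plate-corrected deviation score at least 3 library SD below zero, with starting fluorescence score within 5 deviations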;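 also: channel opened by trigger with iodide after compound preincubation; score built on the fluorescence ratio of max minus min over baseline; more negative score means more quench and so TMEM16A activation or potentiation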
# TAAR1 ag: agonists of human TAAR1 | Q96RJ0 | CHO RD-HGA16 TAAR1, Fluo-8 calcium fluorescence; vehicle wells 0%, saturating PEA agonist 100% | activation, % at 3 µM | 360,000 compounds, 0.99% hits | AID 624467;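 active = activation above the mean activation of all test compounds in the run plus 3 SD, cut at about 38% in these data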
#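 System: CHO RD-HGA16 cells carrying human TAAR1 plus Gα16; Incubation: 17-24 h seeding, 75 min 37 °C dye, 30 min RT; Measured by: Fluo-8 fluorescence, 5 s baseline then 140 s kinetic read; Control set: DMSO and PEA EC100; Replication: single well for each compound.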
# TAAR1 antag: antagonists of human TAAR1. Q96RJ0. CHO RD-HGA16 TAAR1, Fluo-8 calcium fluorescence, antagonist. inhibition, % at 3 µM. 360,000 compounds, 1.5% hits. AID 624466;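 active = inhibition above a per-plate cutoff, the mean inhibition of test compounds on that plate plus 3 SD, cut at about 49% in these data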;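 also: 0% = DMSO plus EC80 beta-PEA response and 100% = DMSO alone without agonist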
#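 Test system – hTAAR1-expressing CHO RD-HGA16 cells, Gα16-coupled · Reagent – β-PEA at EC80 concentration, post-compound challenge · Compound dosing – 3 µM, single point · Timing – 140 s kinetic read after compound, 140 s after agonist · Detection – Fluo-8 intracellular calcium dye fluorescence, real-time kinetic reads · Control set – DMSO and EC80 PEA controls · Repeats – n of 1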
# TMEM16A reconf: TMEM16A (mouse) chloride channel inhibition, re-confirmation. shares compounds with TMEM16A inh. HEK293 TMEM16A/YFP-H148Q, iodide quench fluorescence; ionomycin added to raise cell calcium. inhibition, % at 10 µM. 2,300 compounds, 39% hits. AID 652189;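 active = mean duplicate percent inhibition, scaled so buffer wells are 0 and the reference blocker 100, over three buffer SD above buffer mean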
# HEK293 Ca mobil: alters calcium mobilization in TMEM16A HEK293 cells, counter-screen. shares compounds with TMEM16A inh. TMEM16A/YFP HEK293, Fluo4 calcium mobilization. calcium response (% of ionomycin), % at 10 µM. 2,300 compounds, 2% hits. AID 652231;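 active = duplicate-averaged calcium signal over 20% of the ionomycin maximum, relative to buffer baseline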;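 also: each well's signal is peak minus trough fluorescence divided by its pre-addition baseline; 0% = buffer wells and 100% = ionomycin wells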
# YFP-HEK293 quench: acts in parental YFP-HEK293 cells lacking TMEM16A, counter-screen | shares compounds with TMEM16A inh | iodide YFP quench, ionomycin | YFP ratio F(max-min)/F0 at 10 µM | 2,300 tested, under 10 active | AID 652233;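 active = yellow fluorescent protein signal ratio exceeding the buffer control mean by over 5 SD of those controls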;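 also: ratio is mean of duplicate wells from kinetic YFP trace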
# ClC-1 rat inh: rat ClC-1 inhibition, TMEM16A specificity screen. shares compounds with TMEM16A inh. CHO ClC-1-YFP, iodide influx fluorescence quench; iodide control reads 0, buffer control 100. ratio percent, % at 10 µM. 2,300 tested, under 10 active;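 active = duplicate-mean ratio percent above the mean of iodide-only control wells, which defines zero, plus 5 of their SD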;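 also: higher percent means stronger block of ClC-1 iodide influx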
# * marks the source's active call; other numbers are inactive results; i = inactive; · = no result shown.
SMILES,CRFR2-BP antag,CRFBP-R2 agonist,TMEM16A inh,TMEM16A act,TAAR1 ag,TAAR1 antag,TMEM16A reconf,HEK293 Ca mobil,YFP-HEK293 quench,ClC-1 rat inh
COc1ccc(N(C(=O)CNC(=O)c2cccs2)C(C(=O)NCC2CCCO2)c2ccc(OC)c(OC)c2)cc1 (stereo not given),11,-2,i,i,3,23,·,·,·,·
CC(C)CCN1C(=O)c2ccc(C(=O)Nc3c[nH]c(=O)[nH]c3=O)cc2C1=O,3,0,i,i,3,-2,·,·,·,·
O=C1CN(N=Cc2ccco2)C(=O)N1,0,3,·,i,1,8,·,·,·,·
COc1ccc(S(=O)(=O)N(C)[C@H]2C[C@H]3c4cc(Oc5ccccc5C)ccc4CCN3C(=O)[C@H]2[C@H](C)O)cc1,-14,6,·,·,1,1,·,·,·,·
Cc1ccc(-c2nc(C(=O)NCCCN(C)C)cc3c2[nH]c2ccccc23)cc1,-11,0,i,i,-1,-13,·,·,·,·
COc1ccc(CCn2c(=S)[nH]c3cc(C(=O)NCc4ccco4)ccc3c2=O)cc1OC,9,1,25*,i,·,·,i,i,-0.91,-24
Cc1ccc(C)c2[nH]c(=O)c(CN(Cc3ccco3)C(=S)NCC3CCCO3)cc12 (stereo not given),-15,0,i,i,2,16,·,·,·,·
O=C(COC(=O)c1cccc(Br)c1)Nc1ccc2[nH]c(=O)[nH]c2c1,5,-1,i,i,3,-14,·,·,·,·
Cc1sc2nc(CSC(C)C(=O)Nc3ccc(C#N)cc3)[nH]c(=O)c2c1C (stereo not given),-22,3,25*,i,3,-3,i,23%*,-1.1,-2
COc1ccc(OC)c2c1cc(C(=O)N[C@H](C(=O)N1CCC(C(=O)O)CC1)C(C)C)n2C,5,-2,i,i,2,-22,·,·,·,·
CCNC(=O)c1ccccc1SCc1ccccc1,-4,0,i,i,8,0,·,·,·,·
CCCn1c(CC)nc([N+](=O)[O-])c1Sc1ccc(F)cc1,-2,-5,25*,i,10,-9,i,i,-0.95,-6
Cc1ccc(NC(=O)CNc2cccc(S(=O)(=O)N3CCCCC3)c2)cc1F,-12,1,25*,i,5,18,i,i,-0.88,-8
CCc1c(C(=O)Nc2nnc(C3CC3)s2)csc1C,-25,-2,100*,i,1,15,i,i,-0.95,-5
COc1ccccc1-c1ccc(SCc2ccc(C)cc2)nn1,42,4,25*,i,6,5,i,i,-0.88,-10
NS(=O)(=O)c1ccc(NCc2ccccc2OCc2ccc(F)cc2)cc1,11,-1,100*,i,2,20,i,i,-0.93,-2
COc1ccc(Cn2nnnc2C(C(C)C)N(Cc2ccco2)Cc2cccs2)cc1 (stereo not given),-1,2,i,i,2,9,·,·,·,·
O=C(CSc1nnc(Cc2cc(=O)[nH]c(=O)[nH]2)n1-c1ccccc1)N1CCCCC1,11,1,i,i,0,-10,i,i,-0.85,-10
CCN(CC)S(=O)(=O)c1cccc(C(=O)Nc2ccc(C#N)cc2)c1,-7,0,100*,i,9,24,i,i,-1.1,-20
COc1ccc(-c2ccc(CN3C(C)C(=O)N(Cc4cn(CCC5OCCO5)nn4)CCS3(=O)=O)cc2)cc1 (stereo not given),1,0,·,·,5,-7,·,·,·,·
COc1cc(-c2nc3ccc(C)cn3c2NCc2ccccc2)ccc1-c1cccc(Cl)c1,6,1,·,i,4,22,·,·,·,·
CC(C)(CC(=O)N1CCN(c2ccc(Cl)cc2)CC1)CC1=NS(=O)(=O)c2ccccc2N1,-44,-2,25*,i,34,64*,i,i,-1.1,-8
Cc1cccc(-c2noc(CN(C)C(=O)c3ccc4c(c3)OCO4)n2)c1,-22,0,i,i,-3,-11,·,·,·,·
CCN(C(=O)CN1CCN(c2ccccc2F)CC1)c1c(N)n(Cc2ccccc2)c(=O)[nH]c1=O,5,2,100*,i,2,11,i,i,-0.96,-18
CCC(c1nnnn1-c1ccc2c(c1)OCCO2)N1CCN(c2ncccc2C(F)(F)F)CC1 (stereo not given),·,·,·,·,1,23,·,·,·,·
SMILES,CRFR2-BP antag,CRFBP-R2 agonist,TMEM16A inh,TMEM16A act,TAAR1 ag,TAAR1 antag,TMEM16A reconf,HEK293 Ca mobil,YFP-HEK293 quench,ClC-1 rat inh
Cc1c(C(=O)Nc2ccc3c(c2)OCCO3)sc2nc(-c3ccccc3)cn12,-25,2,25*,i,10,64*,16%*,i,-0.94,-12
CCC1Sc2ccccc2N(CC(=O)NC2CC2)C1=O (stereo not given),8,0,i,i,-1,-6,·,·,·,·
Cc1ccc(SCn2nnc3ccccc3c2=O)c(C)c1,16,1,i,i,-2,-1,·,·,·,·
Cc1ccc(S(=O)(=O)N2CCOCC2)cc1C(=O)Nc1ccncc1,-3,0,·,i,-2,9,·,·,·,·
COc1ccc(OC)c(N(C)S(=O)(=O)c2cc3c(cc2C)NC(=O)CO3)c1,13,-5,i,i,0,-3,·,·,·,·
COCCNc1nc(NCc2ccccc2F)c2sccc2n1,·,·,·,·,5,-5,·,·,·,·
CN1c2ccsc2C(O)=C(C(=S)Nc2ccc(F)c(Cl)c2)S1(=O)=O,23,-1,25*,i,9,10,21%*,i,-1.1,-10
COc1cc2c(cc1NC(=O)c1cc(-c3ccncc3)nc3ccc(C)cc13)oc1ccccc12,1,1,25*,i,0,17,i,i,-1.2,-6
Cc1nc2sccn2c(=O)c1S(=O)(=O)NCC(C)c1ccccc1 (stereo not given),-8,1,i,i,19,-20,·,·,·,·
CCOC1(c2ccccc2)CC1C(=O)N/N=C/c1cccc([N+](=O)[O-])c1 (stereo not given),12,-4,i,i,0,-26,·,·,·,·
COc1ccc(C(=O)/C=C/c2cccc(OCc3ccccc3)c2)cc1CSCC(=O)O,3,0,i,i,3,15,·,·,·,·
